Laboratory results published in ChEMBL document CHEMBL2380249, “Synthesis and evaluation of Janus type nucleosides as potential HCV NS5B polymerase inhibitors” (Bioorg Med Chem Lett, 2013).

Columns and labels:
[1] = system: Human immunodeficiency virus 1; assay: Antiviral activity against Human immunodeficiency virus 1 LAI infected in human PBMC; format: functional, organism-based; settings: Human immunodeficiency virus 1, M:B_Lai
Outline: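 HIV-1 LAI replication in primary human peripheral blood mononuclear cells, with AZT as positive control.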

[2] = system: Hepatitis C virus; assay: Antiviral activity against Hepatitis C virus infected in human HuH7 cells; format: functional, organism-based, Hepacivirus hominis; settings: Huh-7
Outline: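 Subgenomic HCV replicon in Huh7 cells; HCV RNA extracted and amplified to measure inhibition of replication, with cytotoxicity determined in the same cells at the same time.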

[3] = Cytotoxicity against human CEM cells; format: cell-based; settings: CEM (CCRF-CEM) cells
[4] = Cytotoxicity against human HuH7 cells assessed as reduction in rRNA levels at 120 hrs by RT-PCR analysis; format: cell-based, Huh-7
[5] = Cytotoxicity against African green monkey Vero cells; format: cell-based; settings: chlorocebus sabaeus
[6] = Cytotoxicity against human PBMC; format: cell-based

| SMILES | EC50 [1] [µM] | EC90 [1] [µM] | EC50 [2] [µM] | EC90 [2] [µM] | CC50 [3] [µM] | CC50 at 120 h [4] [µM] | CC50 [5] [µM] | CC50 [6] [µM] |
| --- | --- | --- | --- | --- | --- | --- | --- | --- |
| Nc1ncnc2c1c1c(=O)[nH]c(S)nc1n2[C@@H]1O[C@H](CO)[C@@H](O)[C@H]1O | 9.6 | 30.2 | > 10 | > 10 | 8.2 | > 10 | 43.1 | 2.9 |
| C[C@@]1(O)[C@H](O)[C@@H](CO)O[C@H]1n1c2ncnc(N)c2c2c(=O)[nH]c(S)nc21 | > 100 | > 100 | > 10 | > 10 | > 100 | > 10 | > 100 | > 100 |
| C[C@@]1(O)[C@H](O)[C@@H](CO)O[C@H]1n1c2ncnc(N)c2c2c(N)ncnc21 | ≥ 100 | ≥ 100 | > 10 | > 10 | > 100 | > 10 | > 100 | > 100 |
| Nc1nc2c(c(=O)[nH]1)c1c(N)ncnc1n2[C@@H]1O[C@H](CO)[C@@H](O)[C@H]1O | 9.4 | 24 | 3 | 22.5 | 20.2 | < 10 | 63.1 | 3.1 |
| C[C@@]1(O)[C@H](O)[C@@H](CO)O[C@H]1n1c2ncnc(N)c2c2c(=O)[nH]c(N)nc21 | 3.3 | > 100 | 3 | 17.9 | 36.5 | 3 | > 100 | 92.1 |
| CCOC(=O)[C@H](C)NP(=O)(OC[C@H]1O[C@@H](n2c3ncnc(N)c3c3c(N)ncnc32)[C@](C)(O)[C@@H]1O)Oc1ccccc1 (stereo partly specified) |  |  | > 10 | > 10 |  | > 10 |  |  |
| C[C@@]1(O)[C@H](O)[C@@H](CO)O[C@H]1n1c2ncnc(N)c2c2c(=O)[nH]c(=O)[nH]c21 | > 100 | > 100 | > 10 | > 10 | > 100 | > 10 | > 100 | > 100 |
| Nc1ncnc2c1c1c(N)ncnc1n2[C@@H]1O[C@H](CO)[C@@H](O)[C@H]1O | > 100 | > 100 | > 10 | > 10 | 29.5 | > 10 | 82.5 | 53.8 |
| Cc1cn([C@H]2C[C@H](N=[N+]=[N-])[C@@H](CO)O2)c(=O)[nH]c1=O [ZIDOVUDINE] |  | 0.028 | > 10 | > 10 | 14.3 | > 10 | 53 | > 100 |
